Data published in ChEMBL document CHEMBL3588757, “Structure-based design, synthesis and biological testing of piperazine-linked bis-epipodophyllotoxin etoposide analogs” (Bioorg Med Chem, 2015).

Tests used:
Format in all cases: functional
[1] = test system: OVCAR-8; assay: Cytotoxicity against human OVCAR8 cells assessed as cell growth at 50 uM by SRB assay; details: read-out: Activity
[2] = test system: A498; assay: Cytotoxicity against human A498 cells assessed as cell growth at 50 uM by SRB assay; details: read-out: Activity
[3] = test system: UO-31; assay: Cytotoxicity against human UO31 cells assessed as cell growth at 50 uM by SRB assay; details: read-out: Activity
[4] = test system: PC-3; assay: Cytotoxicity against human PC3 cells assessed as cell growth at 50 uM by SRB assay; details: read-out: Activity
[5] = test system: DU-145; assay: Cytotoxicity against human DU145 cells assessed as cell growth at 50 uM by SRB assay; details: read-out: Activity
In short: (§1)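 Measured in the NCI-60 human tumour cell line panel using five-dose testing. Growth was recorded at each dose for each cell line, and a GI50 was derived for each line.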

[6] = test system: BT-549; assay: Cytotoxicity against human BT549 cells assessed as cell growth at 50 uM by SRB assay; details: read-out: Activity
[7] = test system: HOP-62; assay: Cytotoxicity against human HOP62 cells by SRB assay; in short: as §1
[8] = test system: HCT-15; assay: Cytotoxicity against human HCT15 cells by SRB assay; in short: as §1
[9] = test system: 786-0; assay: Cytotoxicity against human 786-0 cells by SRB assay
[10] = test system: DU-145; assay: Cytotoxicity against human DU145 cells by SRB assay; in short: as §1
[11] = test system: HOP-62; assay: Cytotoxicity against human HOP62 cells assessed as cell growth at 0.005 uM by SRB assay; details: read-out: Activity; in short: as §1
[12] = test system: COLO 205; assay: Cytotoxicity against human COLO205 cells assessed as cell growth at 0.005 uM by SRB assay; details: read-out: Activity
[13] = test system: SF-268; assay: Cytotoxicity against human SF268 cells assessed as cell growth at 0.005 uM by SRB assay; details: read-out: Activity
[14] = test system: MDA-MB-435; assay: Cytotoxicity against human MDA-MB-435 cells assessed as cell growth at 0.005 uM by SRB assay; details: read-out: Activity
[15] = test system: CAKI-1; assay: Cytotoxicity against human Caki1 cells assessed as cell growth at 0.005 uM by SRB assay; details: read-out: Activity
[16] = Cytotoxicity against human Hs578T cells assessed as cell growth at 0.005 uM by SRB assay; details: Hs-578T, read-out: Activity; in short: as §1
[17] = test system: SW-620; assay: Cytotoxicity against human SW620 cells assessed as cell growth at 0.05 uM by SRB assay; details: read-out: Activity
[18] = test system: MDA-MB-435; assay: Cytotoxicity against human MDA-MB-435 cells assessed as cell growth at 0.05 uM by SRB assay; details: read-out: Activity
[19] = test system: SK-MEL-5; assay: Cytotoxicity against human SK-MEL-5 cells assessed as cell growth at 0.05 uM by SRB assay; details: read-out: Activity
[20] = test system: UACC-257; assay: Cytotoxicity against human UACC257 cells assessed as cell growth at 0.05 uM by SRB assay; details: read-out: Activity
[21] = test system: UACC-62; assay: Cytotoxicity against human UACC62 cells assessed as cell growth at 0.05 uM by SRB assay; details: read-out: Activity
[22] = test system: IGROV-1; assay: Cytotoxicity against human IGROV1 cells assessed as cell growth at 0.05 uM by SRB assay; details: read-out: Activity; in short: as §1
[23] = test system: OVCAR-3; assay: Cytotoxicity against human OVCAR3 cells assessed as cell growth at 0.05 uM by SRB assay; details: read-out: Activity
[24] = test system: OVCAR-5; assay: Cytotoxicity against human OVCAR5 cells assessed as cell growth at 0.05 uM by SRB assay; details: read-out: Activity
[25] = test system: RXF 393; assay: Cytotoxicity against human RXF393 cells assessed as cell growth at 0.05 uM by SRB assay; details: read-out: Activity
[26] = test system: SN12C; assay: Cytotoxicity against human SN12C cells assessed as cell growth at 0.05 uM by SRB assay; details: read-out: Activity
[27] = test system: MDA-MB-231; assay: Cytotoxicity against human MDA-MB-231/ATCC cells assessed as cell growth at 0.05 uM by SRB assay; details: read-out: Activity
[28] = test system: NCI-H226; assay: Cytotoxicity against human NCI-H226 cells assessed as cell growth at 0.5 uM by SRB assay; details: read-out: Activity
[29] = test system: HCC 2998; assay: Cytotoxicity against human HCC2998 cells assessed as cell growth at 0.5 uM by SRB assay; details: read-out: Activity; in short: as §1
[30] = test system: SNB-19; assay: Cytotoxicity against human SNB19 cells assessed as cell growth at 0.5 uM by SRB assay; details: read-out: Activity
[31] = test system: SK-MEL-2; assay: Cytotoxicity against human SK-MEL-2 cells assessed as cell growth at 0.5 uM by SRB assay; details: read-out: Activity
[32] = test system: SK-MEL-28; assay: Cytotoxicity against human SK-MEL-28 cells assessed as cell growth at 0.5 uM by SRB assay; details: read-out: Activity
[33] = test system: OVCAR-4; assay: Cytotoxicity against human OVCAR4 cells assessed as cell growth at 0.5 uM by SRB assay; details: read-out: Activity
[34] = test system: HL-60(TB); assay: Cytotoxicity against human HL-60(TB) cells assessed as cell growth at 5 uM by SRB assay; details: read-out: Activity; in short: as §1
[35] = test system: MOLT-4; assay: Cytotoxicity against human MOLT4 cells assessed as cell growth at 5 uM by SRB assay; details: read-out: Activity
[36] = test system: NCI-H522; assay: Cytotoxicity against human NCI-H522 cells assessed as cell growth at 5 uM by SRB assay; details: read-out: Activity
[37] = test system: SF-539; assay: Cytotoxicity against human SF539 cells assessed as cell growth at 5 uM by SRB assay; details: read-out: Activity
[38] = test system: U-251; assay: Cytotoxicity against human U251 cells assessed as cell growth at 5 uM by SRB assay; details: read-out: Activity
[39] = test system: SK-MEL-28; assay: Cytotoxicity against human SK-MEL-28 cells assessed as cell growth at 5 uM by SRB assay; details: read-out: Activity
[40] = test system: IGROV-1; assay: Cytotoxicity against human IGROV1 cells assessed as cell growth at 5 uM by SRB assay; details: read-out: Activity
[41] = test system: 786-0; assay: Cytotoxicity against human 786-0 cells assessed as cell growth at 5 uM by SRB assay; details: read-out: Activity
[42] = test system: PC-3; assay: Cytotoxicity against human PC3 cells assessed as cell growth at 5 uM by SRB assay; details: read-out: Activity
[43] = Cytotoxicity against human Hs578T cells assessed as cell growth at 5 uM by SRB assay; details: Hs-578T, read-out: Activity; in short: as §1
[44] = test system: CCRF-CEM; assay: Cytotoxicity against human CCRF-CEM cells assessed as cell growth at 50 uM by SRB assay; details: read-out: Activity
[45] = read-out: LC50 (the source's name)
[46] = read-out: pLC50 (the source's name) (converted)

Q: What does the source list for `COc1cc([C@@H]2c3cc4c(cc3[C@@H](NC(=O)CN3CCN(CCCCCCN5CCN(CC(=O)N[C@@H]6c7cc8c(cc7[C@@H](c7cc(OC)c(O)c(OC)c7)[C@H]7C(=O)OC[C@@H]76)OCO8)CC5)CC3)[C@H]3COC(=O)[C@H]23)OCO4)cc(OC)c1O`?
A: growth at 50 µM [1]: 43%; growth at 50 µM [2]: -10%; growth at 50 µM [3]: 64%; growth at 50 µM [4]: 25%; growth at 50 µM [5]: 7%; growth at 50 µM [6]: -40%; GI50 ([7]; read-out: GI50): 3.6 µM; CC50 [7, 45]: > 50 µM; TGI ([7]; read-out: TGI): 22.8 µM; GI50 ([7]; read-out: pGI50 (converted)): 3.63 µM; CC50 [7, 46]: > 50.1 µM; TGI ([7]; read-out: pTGI (converted)): 22.9 µM; GI50 ([8]; read-out: GI50): > 50 µM; CC50 [8, 45]: > 50 µM; TGI ([8]; read-out: TGI): > 50 µM; GI50 ([8]; read-out: pGI50 (converted)): > 50.1 µM; CC50 [8, 46]: > 50.1 µM; TGI ([8]; read-out: pTGI (converted)): > 50.1 µM; GI50 ([9]; read-out: GI50): 2.86 µM; CC50 [9, 45]: > 50 µM; TGI ([9]; read-out: TGI): 31.7 µM; GI50 ([9]; read-out: pGI50 (converted)): 2.88 µM; CC50 [9, 46]: > 50.1 µM; TGI ([9]; read-out: pTGI (converted)): 31.6 µM; GI50 ([10]; read-out: GI50): 1.66 µM; CC50 [10, 45]: > 50 µM; TGI ([10]; read-out: TGI): > 50 µM; GI50 ([10]; read-out: pGI50 (converted)): 1.66 µM; CC50 [10, 46]: > 50.1 µM; TGI ([10]; read-out: pTGI (converted)): > 50.1 µM; growth at 0.005 µM [11]: 95%; growth at 0.005 µM [12]: 101%; growth at 0.005 µM [13]: 97%; growth at 0.005 µM [14]: 91%; growth at 0.005 µM [15]: 89%; growth at 0.005 µM [16]: 95%; growth at 0.05 µM [17]: 91%; growth at 0.05 µM [18]: 96%; growth at 0.05 µM [19]: 93%; growth at 0.05 µM [20]: 113%; growth at 0.05 µM [21]: 90%; growth at 0.05 µM [22]: 105%; growth at 0.05 µM [23]: 108%; growth at 0.05 µM [24]: 89%; growth at 0.05 µM [25]: 92%; growth at 0.05 µM [26]: 97%; growth at 0.05 µM [27]: 94%; growth at 0.5 µM [28]: 73%; growth at 0.5 µM [29]: 82%; growth at 0.5 µM [30]: 66%; growth at 0.5 µM [31]: 105%; growth at 0.5 µM [32]: 91%; growth at 0.5 µM [33]: 90%; growth at 5 µM [34]: 6%; growth at 5 µM [35]: 6%; growth at 5 µM [36]: 51%; growth at 5 µM [37]: 12%; growth at 5 µM [38]: 23%; growth at 5 µM [39]: 56%; growth at 5 µM [40]: 74%; growth at 5 µM [41]: 40%; growth at 5 µM [42]: 54%; growth at 5 µM [43]: 64%; growth at 50 µM [44]: 7%
